Experimental data published in ChEMBL document CHEMBL4622978, “Tumor-Activated Benzothiazole Inhibitors of Stearoyl-CoA Desaturase” (J Med Chem, 2020).
Each block holds one compound with its values, some of them ahead of it. Active and inactive are the calls of the source. The rule behind the calls is not given here.

Tests used:
[1] = Cmax in lung of CD-1 female mouse at 10 mg/kg, ip single dose by LC-MS/MS analysis; details: CD-1, mouse
[2] = AUC in lung of CD-1 female mouse at 10 mg/kg, ip single dose by LC-MS/MS analysis; details: CD-1, mouse
[3] = Cmax in plasma of CD-1 female mouse at 10 mg/kg, ip single dose by LC-MS/MS analysis; details: CD-1, mouse
[4] = Cmax in fat of CD-1 female mouse at 10 mg/kg, ip single dose by LC-MS/MS analysis; details: CD-1, mouse
[5] = AUC in plasma of CD-1 female mouse at 10 mg/kg, ip single dose by LC-MS/MS analysis; details: CD-1, mouse
[6] = AUC in fat of CD-1 female mouse at 10 mg/kg, ip single dose by LC-MS/MS analysis; details: CD-1, mouse
[7] = Toxicity in fat-free diet fed nod-SCID mouse xenografted with NCI-H2122 cells assessed as effect on appearance at 10 mg/kg, ip BID for 3 weeks; format: organism-based; details: in vivo, 504 h
[8] = Toxicity in normal chow diet fed nod-SCID mouse xenografted with NCI-H2122 cells assessed as effect on behavior at 20 mg/kg, ip QD for 3 weeks; format: organism-based; details: in vivo, 504 h
[9] = Drug level in plasma of fat-free diet fed nod-SCID mouse xenografted with NCI-H2122 cells at 20 mg/kg, ip QD for 3 weeks and measured 3 hrs after final dose by LC-MS/MS analysis; format: ADME, organism-based
Summary of the method: (§1)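 Xenografted NOD-SCID mice on control or fat-free diet, dosed for three weeks, euthanized 3 h after the last dose. Plasma and tumor homogenate (3 volumes PBS) mixed with 2 volumes acetonitrile or methanol with 0.15% formic acid and internal standard, then centrifuged. Drug form quantified by LC-MS/MS against spiked blank-matrix standard curves.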

[10] = Toxicity in normal chow diet fed nod-SCID mouse xenografted with NCI-H2122 cells assessed as effect on appearance at 20 mg/kg, ip QD for 3 weeks; format: organism-based; details: in vivo, 504 h
[11] = Drug metabolism in human NCI-H2122 cells assessed as (R)-4-(amino(phenyl)methyl)-N-(6-hydroxybenzo[d]thiazol-2-yl)-benzamide formation at 100 nM by LC-MS/MS analysis; format: ADME, cell-based; details: nci-h2122, 0.1 µM
Summary of the method: (§2)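 H2122 and H1155 pLVX (empty vector) cells, 4000/well, adhered overnight. Then fresh medium with 100 nM prodrug, ±1 μM HET0016 (CYP4A/4F inhibitor), at 37 °C, 5% CO2. At varying times, cells and medium lysed and protein-precipitated with 2 volumes methanol/0.2% formic acid containing internal standard, then spun at 16,000g for 5 min. Parent and demethylated metabolite quantified by LC-MS/MS against standard curves in blank cell lysates.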

[12] = Toxicity in fat-free diet fed nod-SCID mouse xenografted with NCI-H2122 cells assessed as effect on appearance at 20 mg/kg, ip QD for 3 weeks; format: organism-based; details: in vivo, 504 h
[13] = Toxicity in normal chow diet fed nod-SCID mouse xenografted with NCI-H2122 cells assessed as effect on body weight at 10 mg/kg, ip BID for 3 weeks; format: organism-based; details: in vivo, 504 h
NCI-H2122 [14] = experiment: Antitumor activity against human NCI-H2122 cells xenografted in nod-SCID mouse fed normal chow diet at 20 mg/kg, ip QD for 3 weeks; format: functional, organism-based
Summary of the method: (§3)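 Female NOD-SCID mice, 6–8 weeks, on control diet (4.1% soybean-oil fat) or fat-free diet (0.1% fat). Three days later, 5 × 10⁶ H2122 cells injected subcutaneously into the left flank. At ~100 mm³, randomized to groups of six. Dosing 10 mg/kg BID, 20 mg/kg QD, or vehicle BID (10% DMSO, 10% Kolliphor EL, 80% 50 mM lactic acid pH 3.6) for three weeks. Caliper measurements twice weekly; volume = length × width² × π/6.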

[15] = Toxicity in fat-free diet fed nod-SCID mouse xenografted with NCI-H2122 cells assessed as body weight loss at 20 mg/kg, ip QD for 3 weeks (reference value: <5%); format: organism-based; details: in vivo, 504 h
[16] = Drug metabolism in human NCI-H2122 cells assessed as (R)-4-(amino(phenyl)methyl)-N-(6-hydroxybenzo[d]thiazol-2-yl)-benzamide formation at 100 nM by in presence of CYP4F inhibitor HET0016 LC-MS/MS analysis; format: ADME, cell-based; details: nci-h2122, 0.1 µM
Summary of the method: as §2

[17] = Toxicity in fat-free diet fed nod-SCID mouse xenografted with NCI-H2122 cells assessed as effect on behavior at 10 mg/kg, ip BID for 3 weeks; format: organism-based; details: in vivo, 504 h
[18] = Toxicity in fat-free diet fed nod-SCID mouse xenografted with NCI-H2122 cells assessed as effect on body weight at 20 mg/kg, ip QD for 3 weeks; format: organism-based; details: in vivo, 504 h
[19] = Toxicity in fat-free diet fed nod-SCID mouse xenografted with NCI-H2122 cells assessed as body weight loss at 10 mg/kg, ip BID for 3 weeks (reference value: <5%); format: organism-based; details: in vivo, 504 h
[20] = Toxicity in fat-free diet fed nod-SCID mouse xenografted with NCI-H2122 cells assessed as effect on behavior at 20 mg/kg, ip QD for 3 weeks; format: organism-based; details: in vivo, 504 h
[21] = Toxicity in normal chow diet fed nod-SCID mouse xenografted with NCI-H2122 cells assessed as body weight loss at 10 mg/kg, ip BID for 3 weeks (reference value: <5%); format: organism-based; details: in vivo, 504 h
[22] = Drug level in tumor of fat-free diet fed nod-SCID mouse xenografted with NCI-H2122 cells at 20 mg/kg, ip QD for 3 weeks and measured 3 hrs after final dose by LC-MS/MS analysis; format: ADME, organism-based, Neoplasm; details: read-out: Drug uptake
Summary of the method: as §1

[23] = Drug level in plasma of normal chow diet fed nod-SCID mouse xenografted with NCI-H2122 cells at 20 mg/kg, ip QD for 3 weeks and measured 3 hrs after final dose by LC-MS/MS analysis; format: ADME, organism-based
Summary of the method: as §1

[24] = Half life in human NCI-H2122 cells at 100 nM in presence of CYP4F inhibitor HET0016 by LC-MS/MS analysis; format: ADME, cell-based; details: with HET0016 (CYP4F inhibitor), concentration not stated
Summary of the method: as §2

[25] = Half life in human NCI-H2122 cells at 100 nM by LC-MS/MS analysis; format: ADME, cell-based
Summary of the method: as §2

[26] = Toxicity in normal chow diet fed nod-SCID mouse xenografted with NCI-H2122 cells assessed as effect on appearance at 10 mg/kg, ip BID for 3 weeks; format: organism-based; details: in vivo, 504 h
[27] = Drug metabolism in human NCI-H1155 cells assessed as (R)-4-(amino(phenyl)methyl)-N-(6-hydroxybenzo[d]thiazol-2-yl)-benzamide formation at 100 nM by LC-MS/MS analysis; format: ADME, cell-based; details: nci-h1155, 0.1 µM
Summary of the method: as §2

[28] = Drug level in tumor of normal chow diet fed nod-SCID mouse xenografted with NCI-H2122 cells at 20 mg/kg, ip QD for 3 weeks and measured 3 hrs after final dose by LC-MS/MS analysis; format: ADME, organism-based, Neoplasm; details: read-out: Drug uptake
Summary of the method: as §1

NCI-H2122 [29] = experiment: Antitumor activity against human NCI-H2122 cells xenografted in nod-SCID mouse fed fat-free diet at 20 mg/kg, ip QD for 3 weeks; format: functional, organism-based
Summary of the method: as §3

[30] = Toxicity in fat-free diet fed nod-SCID mouse xenografted with NCI-H2122 cells assessed as effect on body weight at 10 mg/kg, ip BID for 3 weeks; format: organism-based; details: in vivo, 504 h
[31] = Toxicity in normal chow diet fed nod-SCID mouse xenografted with NCI-H2122 cells assessed as body weight loss at 20 mg/kg, ip QD for 3 weeks (reference value: <5%); format: organism-based; details: in vivo, 504 h
[32] = Toxicity in normal chow diet fed nod-SCID mouse xenografted with NCI-H2122 cells assessed as effect on behavior at 10 mg/kg, ip BID for 3 weeks; format: organism-based; details: in vivo, 504 h
[33] = Toxicity in normal chow diet fed nod-SCID mouse xenografted with NCI-H2122 cells assessed as effect on body weight at 20 mg/kg, ip QD for 3 weeks; format: organism-based; details: in vivo, 504 h
[34] = Half life in human NCI-H1155 cells at 100 nM by LC-MS/MS analysis; format: ADME, cell-based
Summary of the method: as §2

NCI-H2122 [35] = experiment: Antitumor activity against human NCI-H2122 cells xenografted in nod-SCID mouse fed fat-free diet at 10 mg/kg, ip BID for 3 weeks; format: functional, organism-based
Summary of the method: as §3

NCI-H2122 [36] = experiment: Antitumor activity against human NCI-H2122 cells xenografted in nod-SCID mouse fed normal chow diet at 10 mg/kg, ip BID for 3 weeks; format: functional, organism-based
Summary of the method: as §3

[37] = Drug level in tumor of nod-SCID mouse xenografted with human NCI-H2122 cells at 20 mg/kg, ip single dose and measured after 7 hrs by LC-MS/MS analysis; details: read-out: Drug uptake

Cmax [1]: 0.9 µM | AUC at 504 h [2]: 2.6 µM·h | Cmax [3]: 0.3 µM | Cmax [4]: 90 µM | AUC at 504 h [5]: 0.6 µM·h
Structure (SMILES): COc1ccc2nc(NC(=O)c3ccc(C(=O)c4ccccc4)cc3)sc2c1

AUC at 504 h [6]: 70 µM·h | Cmax [1]: 26 µM | AUC at 504 h [2]: 17 µM·h | Cmax [3]: 11 µM | Cmax [4]: 120 µM | AUC at 504 h [5]: 9.6 µM·h
Structure (SMILES): COc1ccc2nc(NC(=O)c3ccc(C(O)c4ccccn4)cc3)sc2c1 (racemic)

Further lines, the compound ahead of its results:

Structure (SMILES): COc1ccc2nc(NC(=O)c3ccc([C@H](N)c4ccccc4)cc3)sc2c1
Activity [7]: Non-Toxic | Activity [8]: Non-Toxic | concentration at 3 h [9]: > 5 µM | Activity [10]: Non-Toxic | Drug metabolism [11]: Metabolite_Detected | Activity [12]: Non-Toxic | Activity [13]: Non-Toxic | Activity (NCI-H2122 [14]): Active | Activity [15]: 7% | Drug metabolism [16]: Metabolite_Notdetected | Activity [17]: Non-Toxic | Activity [18]: Non-Toxic | Activity [19]: 17% | Activity [20]: Non-Toxic | Activity [21]: 13% | concentration at 3 h [22]: > 5 µM | concentration at 3 h [23]: > 5 µM | half-life at 0.1 µM [24]: > 48 h | Cmax [3]: 0.9 µM | half-life at 0.1 µM [25]: 19 h | Activity [26]: Non-Toxic | Drug metabolism [27]: Metabolite_Notdetected | concentration at 3 h [28]: > 5 µM | Activity (NCI-H2122 [29]): Active | Activity [30]: Non-Toxic | AUC at 504 h [5]: 1.6 µM·h | Activity [31]: 5% | Activity [32]: Non-Toxic | Activity [33]: Non-Toxic | half-life at 0.1 µM [34]: > 48 h | Activity (NCI-H2122 [35]): Active | Activity (NCI-H2122 [36]): Active

Structure (SMILES): COc1ccc2nc(NC(=O)c3ccc(C(N)c4ccccc4)cc3)sc2c1 (racemic)
AUC at 504 h [6]: 77 µM·h | Cmax [1]: 61 µM | AUC at 504 h [2]: 160 µM·h | concentration at 7 h [37]: 7 µM | Cmax [3]: 1.5 µM | Cmax [4]: 94 µM | AUC at 504 h [5]: 3 µM·h

Structure (SMILES): N[C@H](c1ccccc1)c1ccc(C(=O)Nc2nc3ccccc3s2)cc1
Drug metabolism [11]: Metabolite_Detected
